# Measurements taken from ChEMBL document CHEMBL3608285, “Citrifelins A and B, Citrinin Adducts with a Tetracyclic Framework from Cocultures of Marine-Derived Isolates of Penicillium citrinum and Beauveria felina” (2015).
# Calls of active or inactive are those of the source. The rule behind the calls is not given here. Numbered stars: 1 amine (or outer) side, 2 acyl side, 3 side chain; on linkers, the order of the positions; unused ones are H or OH. Square brackets hold non-standard residues; d marks the D form. Peptide text beside a SMILES is read from it. X1 = C[C@H]1CCN([*:1])[C@@H]1C(=O)[*:2]; dLac(3-vinyl) = C=CC[C@@H](O)C(=O)O; NMeF = CN[C@@H](Cc1ccccc1)C(=O)O; Hica(2S) = CC(C)C[C@H](O)C(=O)O; NMeV = CN[C@H](C(=O)O)C(C)C; NMeA = CN[C@@H](C)C(=O)O; βAla = NCCC(=O)O
# How the values were obtained:
# Vibrio alginolyticus = assay: Antimicrobial activity against Vibrio alginolyticus by well diffusion method; assay type: functional
# How it was run: (§1)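 Agar well diffusion assay against the bacterial test strain; chloromycetin run alongside as positive control. Method follows a cited earlier protocol.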
# Aeromonas hydrophila = assay: Antimicrobial activity against Aeromonas hydrophila by well diffusion method; assay type: functional, organism-based; how it was run: as §1
# Vibrio parahaemolyticus = assay: Antimicrobial activity against Vibrio parahaemolyticus by well diffusion method; assay type: functional, organism-based; how it was run: as §1
# Vibrio anguillarum = assay: Antimicrobial activity against Vibrio anguillarum by well diffusion method; assay type: functional, organism-based; how it was run: as §1
# Vibrio harveyi = assay: Antimicrobial activity against Vibrio harveyi by well diffusion method; assay type: functional, organism-based; how it was run: as §1
# Edwardsiella tarda = assay: Antimicrobial activity against Edwardsiella tarda by well diffusion method; assay type: functional, organism-based; how it was run: as §1
# Staphylococcus aureus = assay: Antimicrobial activity against Staphylococcus aureus by well diffusion method; assay type: functional
# Escherichia coli = assay: Antimicrobial activity against Escherichia coli by well diffusion method; assay type: functional
Structure (SMILES),MIC (Vibrio alginolyticus),MIC (Aeromonas hydrophila),MIC (Vibrio parahaemolyticus),MIC (Vibrio anguillarum),MIC (Vibrio harveyi),MIC (Edwardsiella tarda),MIC (Staphylococcus aureus),MIC (Escherichia coli)
CC(C)C[C@@H]1OC(=O)CCNC(=O)[C@H](Cc2ccccc2)N(C)C(=O)[C@H](C(C)C)N(C)C(=O)[C@H](Cc2ccccc2)NC(=O)[C@@H]2CCCN2C1=O (cyclo(F[NMeV][NMeF][βAla][Hica(2S)]P)),inactive,inactive,inactive,inactive,inactive,inactive,–,–
Cc1c(O)c(C(=O)O)c(O)c2c1[C@H](C)[C@@H](C)OC2=O,inactive,inactive,inactive,inactive,inactive,inactive,–,–
CC(C)C[C@@H]1OC(=O)CCNC(=O)[C@H](Cc2ccccc2)N(C)C(=O)[C@H](C(C)C)N(C)C(=O)[C@H](Cc2ccccc2)NC(=O)[C@@H]2[C@@H](C)CCN2C1=O (cyclo(F[NMeV][NMeF][βAla][Hica(2S)][X1])),inactive,inactive,inactive,inactive,inactive,inactive,–,–
C=CC[C@H]1OC(=O)CCNC(=O)[C@H](C)N(C)C(=O)[C@H](C(C)C)N(C)C(=O)[C@H]([C@@H](C)CC)NC(=O)[C@@H]2[C@@H](C)CCN2C1=O (cyclo(I[NMeV][NMeA][βAla][dLac(3-vinyl)][X1])),inactive,inactive,inactive,inactive,inactive,inactive,–,–
C=CC[C@H]1OC(=O)CCNC(=O)[C@H](C)N(C)C(=O)[C@H](C(C)C)N(C)C(=O)[C@H]([C@@H](C)CC)NC(=O)[C@@H]2CCCN2C1=O (cyclo([dLac(3-vinyl)]PI[NMeV][NMeA][βAla])),inactive,inactive,inactive,inactive,inactive,inactive,–,–
Cc1c(O)cc(O)c2c1[C@H](C)[C@@H](C)OC2=O,8 µg/mL,inactive,inactive,inactive,inactive,inactive,–,–
Cc1c(O)cc2c3c1[C@H](C)[C@@H](C)O[C@@H]3C[C@H](c1ccc(O)cc1)O2,16 µg/mL,inactive,inactive,inactive,inactive,inactive,8 µg/mL,8 µg/mL
COc1cc([C@H]2C[C@H]3O[C@H](C)[C@@H](C)c4c(C)c(O)cc(c43)O2)ccc1O,16 µg/mL,inactive,inactive,inactive,inactive,inactive,4 µg/mL,2 µg/mL
Cc1c2c(c3oc4cc(=O)c(C)c5c-4c(c3c1O)O[C@H](C)[C@H]5C)O[C@H](C)[C@H]2C,inactive,inactive,inactive,inactive,inactive,inactive,–,–
